{"source": "ChEMBL document CHEMBL4024792", "about": "“(N-Hydroxycarbonylbenylamino)quinolines as Selective Histone Deacetylase 6 Inhibitors Suppress Growth of Multiple Myeloma in Vitro and in Vivo” (J Med Chem, 2018)", "key": {"Histone deacetylase 1": {"target": "Histone deacetylase 1 (Homo sapiens, UniProt Q13547)", "sequence (Q13547 whole entry)": "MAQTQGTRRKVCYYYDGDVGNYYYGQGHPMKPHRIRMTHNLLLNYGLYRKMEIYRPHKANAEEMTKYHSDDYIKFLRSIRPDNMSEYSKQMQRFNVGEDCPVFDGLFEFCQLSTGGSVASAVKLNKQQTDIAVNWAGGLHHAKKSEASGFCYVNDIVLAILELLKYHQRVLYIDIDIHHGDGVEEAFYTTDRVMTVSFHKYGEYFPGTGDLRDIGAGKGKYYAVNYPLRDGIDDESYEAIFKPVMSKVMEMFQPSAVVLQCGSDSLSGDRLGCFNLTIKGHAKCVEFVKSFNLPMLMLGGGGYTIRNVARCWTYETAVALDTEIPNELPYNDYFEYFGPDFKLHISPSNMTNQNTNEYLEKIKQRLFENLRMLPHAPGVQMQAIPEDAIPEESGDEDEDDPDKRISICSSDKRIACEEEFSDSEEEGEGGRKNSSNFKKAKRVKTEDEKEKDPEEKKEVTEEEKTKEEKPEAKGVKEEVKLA", "test": "Inhibition of full length recombinant human C-terminal FLAG/His-tagged HDAC1 expressed in baculovirus infected sf21 cells using RHK-K(Ac)-AMC as substrate after 60 mins by fluorescence assay"}, "Histone deacetylase 9": {"target": "Histone deacetylase 9 (Homo sapiens, UniProt Q9UKV0)", "sequence (Q9UKV0 whole entry)": "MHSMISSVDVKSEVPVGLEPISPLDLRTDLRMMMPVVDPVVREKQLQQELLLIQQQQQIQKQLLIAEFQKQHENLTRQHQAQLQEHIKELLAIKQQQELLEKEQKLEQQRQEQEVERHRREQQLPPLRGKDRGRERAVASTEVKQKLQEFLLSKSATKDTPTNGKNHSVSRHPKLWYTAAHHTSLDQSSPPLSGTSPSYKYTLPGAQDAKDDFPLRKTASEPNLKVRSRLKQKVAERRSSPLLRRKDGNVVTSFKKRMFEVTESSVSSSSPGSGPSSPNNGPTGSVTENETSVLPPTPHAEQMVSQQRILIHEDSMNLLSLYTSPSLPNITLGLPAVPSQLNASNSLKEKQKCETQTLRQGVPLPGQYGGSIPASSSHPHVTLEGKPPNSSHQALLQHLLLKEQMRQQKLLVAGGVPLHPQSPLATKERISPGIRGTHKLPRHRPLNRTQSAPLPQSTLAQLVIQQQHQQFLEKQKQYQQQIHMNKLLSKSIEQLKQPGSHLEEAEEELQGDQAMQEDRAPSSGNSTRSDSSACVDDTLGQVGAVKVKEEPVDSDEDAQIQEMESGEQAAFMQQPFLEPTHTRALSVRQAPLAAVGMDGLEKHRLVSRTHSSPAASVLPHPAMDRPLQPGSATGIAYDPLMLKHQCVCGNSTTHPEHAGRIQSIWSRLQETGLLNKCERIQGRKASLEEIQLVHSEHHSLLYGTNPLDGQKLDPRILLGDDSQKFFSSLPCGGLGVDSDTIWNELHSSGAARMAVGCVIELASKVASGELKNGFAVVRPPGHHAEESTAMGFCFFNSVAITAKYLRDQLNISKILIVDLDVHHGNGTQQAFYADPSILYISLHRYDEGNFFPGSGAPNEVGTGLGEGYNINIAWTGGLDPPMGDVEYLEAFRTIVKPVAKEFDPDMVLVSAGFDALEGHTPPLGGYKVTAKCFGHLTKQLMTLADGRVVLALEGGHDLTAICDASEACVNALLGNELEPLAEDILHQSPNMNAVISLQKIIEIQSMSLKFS", "test": "Inhibition of HDAC9 (unknown origin)"}, "[1]": {"target": "T1, Polyamine deacetylase HDAC10 (Homo sapiens, UniProt Q969S8)", "T1 sequence (Q969S8 whole entry)": "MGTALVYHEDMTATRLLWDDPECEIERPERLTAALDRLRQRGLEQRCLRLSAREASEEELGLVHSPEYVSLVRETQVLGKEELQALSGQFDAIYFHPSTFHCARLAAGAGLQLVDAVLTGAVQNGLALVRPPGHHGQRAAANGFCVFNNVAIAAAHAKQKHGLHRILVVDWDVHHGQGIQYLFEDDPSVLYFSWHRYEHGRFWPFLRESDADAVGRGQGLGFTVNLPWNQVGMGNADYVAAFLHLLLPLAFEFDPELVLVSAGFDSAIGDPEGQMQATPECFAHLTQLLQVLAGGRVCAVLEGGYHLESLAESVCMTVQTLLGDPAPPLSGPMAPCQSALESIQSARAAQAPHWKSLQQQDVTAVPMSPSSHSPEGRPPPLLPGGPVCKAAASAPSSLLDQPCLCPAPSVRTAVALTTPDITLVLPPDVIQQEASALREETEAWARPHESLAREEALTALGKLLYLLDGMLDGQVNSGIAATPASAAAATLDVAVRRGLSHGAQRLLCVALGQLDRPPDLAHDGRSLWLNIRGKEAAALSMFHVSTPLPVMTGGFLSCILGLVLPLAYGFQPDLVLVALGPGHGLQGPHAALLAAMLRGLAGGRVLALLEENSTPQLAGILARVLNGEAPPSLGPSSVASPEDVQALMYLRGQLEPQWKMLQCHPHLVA", "test": "Inhibition of human HDAC10 using RHKKAc as substrate"}, "[2]": {"target": "T2, Protein deacetylase HDAC6 (Homo sapiens) (UniProt Q9UBN7)", "T2 sequence (whole entry)": "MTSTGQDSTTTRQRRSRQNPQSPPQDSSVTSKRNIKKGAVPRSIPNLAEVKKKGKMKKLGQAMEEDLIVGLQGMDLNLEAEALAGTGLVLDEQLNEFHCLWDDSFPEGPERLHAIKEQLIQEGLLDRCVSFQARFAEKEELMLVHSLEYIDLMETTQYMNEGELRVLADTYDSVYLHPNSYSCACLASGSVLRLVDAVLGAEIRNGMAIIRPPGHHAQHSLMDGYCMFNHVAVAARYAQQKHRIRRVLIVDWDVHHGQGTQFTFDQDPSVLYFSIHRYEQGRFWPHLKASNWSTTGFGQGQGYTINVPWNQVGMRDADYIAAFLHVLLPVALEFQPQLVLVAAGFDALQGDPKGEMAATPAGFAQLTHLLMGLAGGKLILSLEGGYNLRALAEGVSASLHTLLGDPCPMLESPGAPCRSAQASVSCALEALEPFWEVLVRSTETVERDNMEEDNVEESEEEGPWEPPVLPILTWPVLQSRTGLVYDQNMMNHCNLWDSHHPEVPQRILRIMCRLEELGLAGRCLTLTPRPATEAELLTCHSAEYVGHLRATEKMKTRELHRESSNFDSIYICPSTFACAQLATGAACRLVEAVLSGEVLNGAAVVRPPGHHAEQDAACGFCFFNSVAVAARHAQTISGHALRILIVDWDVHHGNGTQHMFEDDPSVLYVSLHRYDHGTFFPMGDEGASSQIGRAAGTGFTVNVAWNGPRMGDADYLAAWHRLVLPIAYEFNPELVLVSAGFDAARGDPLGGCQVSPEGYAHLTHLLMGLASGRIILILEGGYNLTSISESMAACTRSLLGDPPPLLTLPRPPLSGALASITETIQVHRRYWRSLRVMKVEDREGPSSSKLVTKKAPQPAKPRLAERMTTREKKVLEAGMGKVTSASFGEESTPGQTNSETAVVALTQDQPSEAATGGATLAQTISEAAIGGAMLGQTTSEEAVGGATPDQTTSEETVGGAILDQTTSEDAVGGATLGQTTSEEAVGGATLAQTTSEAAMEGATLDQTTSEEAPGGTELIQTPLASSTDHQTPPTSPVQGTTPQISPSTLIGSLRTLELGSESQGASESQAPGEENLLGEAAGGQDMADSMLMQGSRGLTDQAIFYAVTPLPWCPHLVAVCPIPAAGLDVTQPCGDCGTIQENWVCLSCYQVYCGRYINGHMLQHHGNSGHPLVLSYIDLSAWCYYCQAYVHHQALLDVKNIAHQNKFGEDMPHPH", "test": "Inhibition of HDAC6 in human RPMI8226 cells assessed as increase in acetylated tubulin level by immunoblot analysis relative to control", "type": "cell-based", "in_short": "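Multiple myeloma cells harvested in Tris-HCl lysis buffer (pH 7.4) with protease and phosphatase inhibitors, then centrifuged 17,000 g for 30 min at 4 °C. Lysates immunoblotted with specific antibodies for acetylated α-tubulin. Signal detected by ECL on film.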"}, "[3]": {"target": "T3, Protein deacetylase HDAC6 (Homo sapiens, UniProt Q9UBN7)", "T3 sequence (Q9UBN7 whole entry)": "T2 sequence (whole entry)", "test": "Inhibition of full length recombinant human N-terminal GST-tagged HDAC6 expressed in baculovirus infected insect cells using RHK-K(Ac)-AMC as substrate after 90 mins by fluorescence assay"}, "[4]": {"test": "Intrinsic clearance in human hepatocytes at 10 uM by LC-MS/MS analysis", "type": "ADME, cell-based, Hepatocyte", "details": "read-out: CLH", "in_short": "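Cryopreserved hepatocytes (Sprague-Dawley rat, beagle dog, human) incubated with compound at 10 µM, 37 °C, for up to 4 h. About 0.5×10^6 cells/well for rat and dog, 0.24×10^6 for human.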"}, "U-266 [5]": {"system": "U-266", "test": "Cell cycle arrest in human U266 cells assessed as accumulation at sub-G1 phase at 5 uM after 24 hrs in presence of bortezomib by propidium iodide staining based flow cytometry (reference value: 10.76%)", "type": "functional"}, "NCI-H929 [6]": {"system": "NCI-H929", "test": "Induction of apoptosis in human NCI-H929 cells at 5 uM after 24 hrs in presence of bortezomib by Annexin V/propidium iodide staining based flow cytometry", "type": "functional, cell-based"}, "U-266 [7]": {"system": "U-266", "test": "Cell cycle arrest in human U266 cells assessed as accumulation at G0/G1 phase at 5 uM after 24 hrs by propidium iodide staining based flow cytometry (reference value: 40.29%)", "type": "functional"}, "NCI-H929 [8]": {"system": "NCI-H929", "test": "Induction of apoptosis in human NCI-H929 cells at 5 uM after 24 hrs by Annexin V/propidium iodide staining based flow cytometry", "type": "functional, cell-based"}, "[9]": {"test": "Apparent permeability from basolateral to apical side in human Caco2 cells assessed as drug recovery at 10 uM after 2 hrs by LC-MS/MS analysis", "type": "ADME, cell-based", "details": "Caco-2, read-out: Drug recovery", "in_short": "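Caco-2 cells seeded at 8.4 × 10^4 cells/cm2 on polycarbonate inserts for 21 days. For A→B, donor was apical (HBSS/MES pH 6.5, 10 µM compound) and receiver basolateral (HBSS/HEPES pH 7.4). For B→A, donor was basolateral (HBSS/HEPES pH 7.4, 10 µM) and receiver apical (HBSS/MES pH 6.5). Incubated at 37 °C for 2 h. Receiver sampled at 30, 60, 90 and 120 min, donor at 0 and 120 min.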"}}, "note": "Calls of active or inactive are those of the source. The calls are words filed in the database; no cut-off is given here."}
{"smiles": "O=C(NO)c1ccc(CNc2cccc3ncccc23)cc1", "values": [{"measurement": "IC50", "setting": "Histone deacetylase 1", "result": 7.05, "unit": "µM"}, {"measurement": "IC50", "setting": "Histone deacetylase 9", "result": 1.92, "unit": "µM"}, {"measurement": "IC50", "setting": "[1]", "result": 1.26, "unit": "µM"}, {"measurement": "inhibition", "setting": "[2]", "result": "Dose-dependent effect"}, {"measurement": "IC50", "setting": "[3]", "result": 0.000795, "unit": "µM"}]}
{"smiles": "O=C(NO)c1ccc(CNc2cccc3cccnc23)cc1", "values": [{"measurement": "CLint scaled at 10 µM", "setting": "[4]", "result": 32.5, "unit": "mL/min/kg"}, {"measurement": "Activity", "setting": "U-266 [5]", "result": 45.29, "unit": "%"}, {"measurement": "Activity", "setting": "NCI-H929 [6]", "result": "Active"}, {"measurement": "Activity", "setting": "U-266 [7]", "result": 52.88, "unit": "%"}, {"measurement": "IC50", "setting": "Histone deacetylase 1", "result": 9.55, "unit": "µM"}, {"measurement": "Activity", "setting": "NCI-H929 [8]", "result": "Active"}, {"measurement": "IC50", "setting": "Histone deacetylase 9", "result": 1.53, "unit": "µM"}, {"measurement": "IC50", "setting": "[1]", "result": 9.79, "unit": "µM"}, {"measurement": "inhibition", "setting": "[2]", "result": "Dose-dependent effect"}, {"measurement": "recovery at 2 h, 10 µM", "setting": "[9]", "result": 69, "unit": "%"}, {"measurement": "IC50", "setting": "[3]", "result": 0.000291, "unit": "µM"}]}
